Assay outcomes: PubChem BioAssay, Sanford-Burnham Center for Chemical Genomics
MT1-MMP act inh = inhibitors of human MT1-MMP activation | HT1080 RFP-PRO-GFP cells, GFP/RFP ratio fluorescence, overnight; percent of plate control window, DMSO zero | hit rate 0.061% among 360,000 | GFP/RFP ratio change, % at 20 µM;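 active means GFP/RFP ratio change of at least 30% with cell ATP level not reduced by more than half and red fluorescence within 50% of control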
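system = RFP-PRO-GFP reporter HT1080 cells | dosing = 20 µM single dose, 1% DMSO | timing = overnight cell settling, then overnight compound exposure, 37 °C, 5% CO2 | read-out basis = GFP/RFP fluorescence ratio | controls = DMSO and RFP-L50D-GFP cell wells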
MPTP block = permeability transition pore inhibition | isolated mouse mitochondria, Ca2+ swelling absorbance, 30 min | inhibition, % at 10 µM | hit rate 1.4% among 360,000 | AID 602449;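 active means inhibition of 50% or more, scaled per plate between neutral and stimulator controls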;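 further: 0% = DMSO wells given calcium and 100% = 1 mM EGTA wells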
ATG4B inhibitor = ATG4B (human) cysteine protease inhibition; Q9Y4P1; ATG4B cleavage of LC3-PLA2, NBD-HPC fluorescence, 1 h; inhibition, % at 8.33 µM; hit rate 0.51% among 340,000; AID 504462; in the data active means inhibition above about 40%
Target sequence (Q9Y4P1 whole entry, looked up): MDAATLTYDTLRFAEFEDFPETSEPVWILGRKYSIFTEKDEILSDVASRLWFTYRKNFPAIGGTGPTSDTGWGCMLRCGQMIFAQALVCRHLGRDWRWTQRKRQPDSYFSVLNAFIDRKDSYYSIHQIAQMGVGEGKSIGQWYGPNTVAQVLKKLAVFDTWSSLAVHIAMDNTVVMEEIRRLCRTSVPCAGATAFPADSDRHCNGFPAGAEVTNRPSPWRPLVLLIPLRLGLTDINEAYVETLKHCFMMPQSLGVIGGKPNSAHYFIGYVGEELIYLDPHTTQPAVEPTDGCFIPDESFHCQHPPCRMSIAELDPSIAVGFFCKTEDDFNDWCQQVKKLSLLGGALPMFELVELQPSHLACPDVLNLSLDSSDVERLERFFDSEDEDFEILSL
SKN-1 inh = inhibitors of C. elegans SKN-1. C. elegans VP596 Pgst-4::GFP/RFP ratio, acrylamide-induced, 24 h. inhibition, % at 21.8 µM. hit rate 0.49% among 360,000. AID 624304;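 active means interference check ratio from 0.5 to 1.5 plus GFP to RFP signal ratio inhibition reaching or exceeding a fixed threshold, cut at about 30% in these data, passing the limit was not always enough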
ATG4B confirm = ATG4B (human) inhibition, single-dose confirmed; ATG4B protease fluorescent substrate cleavage assay; shares compounds with ATG4B inhibitor; inhibition, % at 8.33 µM; AID 504757; hit rate 92% among 320; in the data active means inhibition above about 39%
PLA2 counter = counter-screen for ATG4B inhibitors: human phospholipase A2; shares compounds with ATG4B inhibitor; purified PLA2, NBD-C6-HPC fluorescence, 45 min; inhibition, % at 8.33 µM; hit rate 66% among 1,600; AID 588402; in the data active means inhibition above about 50%
Target sequence (P04054 whole entry, looked up): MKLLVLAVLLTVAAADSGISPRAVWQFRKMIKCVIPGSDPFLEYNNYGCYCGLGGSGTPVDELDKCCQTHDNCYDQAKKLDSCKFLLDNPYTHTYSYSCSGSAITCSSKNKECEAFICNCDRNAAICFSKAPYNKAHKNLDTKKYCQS
An asterisk follows results filed as active; nt = not tested or not shown. Shown are actives, neighbours in structure and some others; about 2.3% of the full set was active somewhere.

SMILES	MT1-MMP act inh	MPTP block	ATG4B inhibitor	SKN-1 inh	PLA2 counter	others
CCn1cc(C(=O)OCC(=O)c2cc(C)n(-c3ccccc3)c2C)c(=O)c2ccc(C)nc21	2	0	66*	9	68*
CC(C)(C)N1CC23C=CC(C[C@@H]2C1=O)O3 (stereo partly drawn)	3	-1	-2	1	nt
COc1cccc(C(C(=O)NC2CCCC2)N(C(=O)c2ccco2)c2ccc(NC(C)=O)cc2)c1OC (stereo not drawn)	-5	0	5	9	nt
N#C/C(=C(/O)CCl)c1nc(-c2ccccc2)cs1	-14	37	-3	12	nt
COc1ccc(C(C(=O)NC2CCCC2)N(C(=O)c2snc(-c3ccc(F)cc3)c2N)c2ccc(OC)cc2)cc1 (stereo not drawn)	-10	4	6	-1	nt
CCc1ccc(OC(C)c2nnc(SCC(=O)Nc3ncccc3C)n2C)cc1 (stereo not drawn)	-2	0	-5	0	nt
COc1cccc(-c2nc(SCC(=O)Nc3nc(-c4ccccc4)c(C)s3)[nH]c(=O)c2C#N)c1	3	13	42*	11	38	ATG4B confirm=75*
O=C(N/N=C/C=C/c1ccccc1[N+](=O)[O-])c1cc(-c2ccccc2)n[nH]1	1	5	47*	14	25
O=C(/C=C1\NC2(CCCC2)Cc2ccccc21)C(=O)N/N=C/c1ccc(O)c(O)c1	-28	-5	61*	7	68*
CC(C)(C)c1cc(=O)[nH]c(SCc2ccccc2Cl)n1	-3	0	50*	7	52*
COc1cccc(NC(=O)CSc2nc3ncc(Br)cc3[nH]2)c1	0	6	-2	5	nt
O=C(Nc1ccccc1)c1cc(C2CCCN(C(=O)c3cccs3)C2)on1 (stereo not drawn)	0	0	nt	21	nt
O=C(O)c1cc(NN=C2c3ccccc3-c3ccccc32)ccc1Cl	1	1	45*	5	39	ATG4B confirm=62*
Cc1ccc2[nH]c3c(NCc4ccccc4)ncnc3c2c1	nt	nt	50*	nt	60*
CN(CCc1cn[nH]c1)C(=O)C1CCC(=O)N(CC2CCCCC2)C1 (stereo not drawn)	-3	0	0	1	nt
Cc1ccc(-n2ncc3c(N4CCCC4)ncnc32)c(C)c1	6	-1	0	-14	nt
Cc1cc(C)cc(-n2c(C)cc(/C=C3\C(=N)N4N=C(CC(C)C)SC4=NC3=O)c2C)c1	-23	19	44*	9	47	ATG4B confirm=46*
CCc1nc(N2CCN(C(=S)NCCCOC)CC2)c2c3c(sc2n1)CCCC3	1	2	72*	7	80*
NC(=O)COC(=O)c1ccccc1SCC(=O)NC1CCCCCC1	2	-1	1	3	nt
CCc1nc(N2CCN(S(C)(=O)=O)CC2)c2c3c(sc2n1)CCCC3	-2	0	47*	-2	50
CCOC(=O)CC1(CC)Oc2ccccc2N1S(=O)(=O)c1ccc(C)cc1 (stereo not drawn)	-3	1	nt	8	nt
O=C(c1cccc([N+](=O)[O-])c1)n1nc(-c2ccccc2)nc1NCc1ccccc1	9	2	3	8	nt
O/N=C(/c1ccc(F)cc1)C1CC1c1c(F)cccc1Cl (stereo not drawn)	-1	1	48*	4	47
CC1(c2nnnn2-c2ccc3c(c2)OCCO3)CCC(=O)N1CCc1ccc(O)cc1 (stereo not drawn)	-1	0	nt	-2	nt
CC(C)c1ccc(NC2CCCN(C(=O)c3cc(C(C)C)[nH]n3)C2)cc1 (stereo not drawn)	2	0	43*	7	46	ATG4B confirm=74*
SMILES	MT1-MMP act inh	MPTP block	ATG4B inhibitor	SKN-1 inh	PLA2 counter	others
CSc1cccc(CNC(=O)C2CCC(=O)N(CCCN3CCCC3=O)C2)c1 (stereo not drawn)	1	0	23	13	nt
CC(=O)c1ccc(OCCCC(=O)Nc2cccc(S(=O)(=O)N3CCCCC3)c2)cc1	5	2	-12	-6	nt
c1cn2c(-c3ccoc3)cncc2n1	-2	-1	nt	29	nt
COc1ccc2c(c1OC)C(=O)N1c3ccccc3C(=O)N(c3ccccc3)C21 (stereo not drawn)	-4	0	48*	7	47
CCOC(=O)C1=C(C)N=c2s/c(=C/c3cccc([N+](=O)[O-])c3O)c(=O)n2C1c1ccccc1 (stereo not drawn)	8	31	58*	10	27
CCc1ccc(NC(=S)NCc2ccccc2)cc1	6	0	-7	-5	nt
COCCNC(=O)C1(C)CCCN(C(=O)c2ccccc2OC)C1 (stereo not drawn)	1	-2	nt	1	nt
Cc1nnc(N2CCC(C(=O)N3CCCCCC3)CC2)c2nn(-c3ccc(Cl)cc3)c(C)c12	-5	-2	76*	13	86*
CN1CCN(C2=C(Cl)C(=O)c3ccccc3C2=O)CC1	6	0	73*	31	-16	ATG4B confirm=30
C=CCN=c1scc(-c2ccc(F)cc2)n1/N=C/c1ccccn1	1	10	6	29	nt
COc1ccc(C(=O)/C=C/c2cccc(OCc3ccccc3)c2)cc1CSCC(=O)O	2	6	49*	-14	61*
O=C(COC(=O)c1ccccc1Nc1ccccc1)c1ccccc1	7	1	53*	11	52*
CCOC(=O)CSc1nc2ccccc2c(=O)n1CC	0	16	1	1	nt
N/C(=N/O)c1ccccc1N1CCC(Cc2ccccc2)CC1	-10	4	40*	9	58*
O=C(NCCc1ccc(Cl)cc1Cl)c1ccc2nc[nH]c2c1	0	0	43*	26	51*
COC(=O)c1c(C)cc(O)cc1O	2	-3	-12	5	nt
NC(=O)c1ccc(Oc2ccc3c(c2)CCC3)c([N+](=O)[O-])c1	-4	-1	80*	3	85*
Cc1ccc2occ(/C=N/NC(=O)[C@@H](N)Cc3ccccc3)c(=O)c2c1	-12	1	10	-8	nt
Cc1nc(N2CCOCC2)c2c3c(sc2n1)CCC3	-8	-3	4	-1	nt
Cc1sc2nc(C3CC3)nc(SCC(=O)N3CC(=O)Nc4ccccc43)c2c1C	-15	2	69*	13	77*
O=C(O)c1cc(N2N=C(C(F)(F)F)/C(=C/C=C/c3ccco3)C2=O)ccc1Cl	-4	4	96*	5	78*
COc1ccc(-c2nnc(CSc3nc4ccccc4c(=O)n3CC(C)C)o2)cc1OC	-4	1	45*	13	44	ATG4B confirm=74*
O=C(CN1CCCCC1)Nc1ccccc1-c1ccccc1	0	0	46*	-3	59*
O=C(O)c1[nH]c2ccccc2c1C(c1cc(Cl)cc([N+](=O)[O-])c1O)c1c(C(=O)O)[nH]c2ccccc12	3	-1	58*	1	40	ATG4B confirm=30
CCNc1ccc(Br)cc(C(=O)/C=C/c2ccc(Cl)cc2Cl)c1=O	-33	13	12	-8	nt
